Screening results as filed in PubChem.
The list is not random: actives were taken first. Their share in the collection is about 1.8%.
PPC-1+TRAIL kill: kills PPC-1 cancer cells in the presence of TRAIL; PPC-1 cells + TRAIL, ATPLite viability luminescence; cell killing (% activity), % at 4 µM or 5 µM; actives 0.41% (n = 220,000); AID 1443;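 active = cell killing above 50% in the first pass at 4 µM, then a duplicate retest at 5 µM averaging 50% or more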
STAT1 inh: STAT1 signaling inhibition; AID 920; NIH 3T3 STAT1-luciferase reporter, IFN-gamma, luminescence; actives 0.35% (n = 200,000); inhibition, % at 5.5 µM;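 active = inhibition above a set limit, the mean inhibition across all tested compounds plus 3 SD, cut at about 34% in these data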
C8 TRAIL sens: caspase-8 TRAIL sensitization. inhibition (viability loss, TRAIL sensitization), % at 10 µM. NB7+C8 cells + TRAIL, ATPlite viability luminescence. actives 1% (n = 360,000). AID 624354;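 active = compounds causing at least 50% loss of cell viability in the single-dose screen, relative to plate controls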
STAT3 inh-1: STAT3 signaling inhibition; U3A cells, IL-6 STAT3-luciferase reporter, luminescence; host cell line lacks STAT1; inhibition, % at 5.5 µM; actives 0.89% (n = 190,000); AID 862;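 active = inhibition above the mean inhibition across all screened compounds plus 3 SD, cut at about 44% in these data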
STAT3 act-1: increases IL-6 driven STAT3 reporter signal | actives 0.91% (n = 190,000) | U3A cells, IL-6 STAT3-luciferase reporter, luminescence; 100% = signal with IL-6 EC80 alone | activation (% of control), % at 5.6 µM;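 active = activation above the screen-wide mean of compound activation plus 3 SD, cut at about 130% in these data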
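Detection: reporter luminescence signal / Assay system: STAT1-lacking human U3A cells, STAT3 luciferase reporter / Incubation: compound pre-incubation 1 h before IL-6, then 6 h stimulation at 37 °C / Control set: IL-6-only high control / Read-out: % activation relative to IL-6 control / Probe or stimulus: Interleukin-6, 33 ng/mL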
STAT3 inh-2: STAT3 inhibition, confirmation assay. actives 45% (n = 1,200). inhibition, % at 5.7 µM. AID 1265. shares compounds with STAT3 inh-1. U3A cells, IL-6 STAT3 luciferase reporter, luminescence; cell line lacks STAT1;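 active = inhibition above the hit cutoff computed for the primary STAT3 screen, cut at about 44% in these data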
NFkB inh STAT3ct: counter-screen for STAT3 inhibitors: NF-kappaB inhibition; AID 1308; actives 36% (n = 1,200); HEK293T NF-kB luciferase reporter, TNF-alpha induced; shares compounds with STAT3 inh-1; inhibition, % at 5.7 µM;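 active = inhibition above the mean of solvent-only control wells plus 3 SD, cutoff set per campaign, cut at about 13% in these data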
STAT1 inh STAT3c: counter-screen for STAT3 inhibitors: STAT1 inhibition | shares compounds with STAT3 inh-1 | NIH 3T3 STAT1-luciferase reporter, IFN-gamma induced, luminescence | inhibition, % at 5.7 µM | actives 27% (n = 1,200) | AID 1317;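 active = inhibition above the mean plus 3 SD of solvent-only control wells, limit set per screening run, cut at about 16% in these data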
STAT3 act-2: STAT3 activation, confirmation assay. shares compounds with STAT3 act-1. U3A STAT3-luciferase reporter, IL-6 potentiation, luminescence; U3A cells lack STAT1; 100 means same as IL-6 alone. potentiation (% of control), % at 5.7 µM. actives 64% (n = 1,200);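 active = percent activation of the STAT3 luciferase reporter above a set limit taken from the earlier primary screen, cut at about 130% in these data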
NFkB act STAT3ct: counter-screen for STAT3 activators: NF-kappaB activation; shares compounds with STAT3 act-1; human cells, NF-kappaB reporter activation; activation (% of control), % at 5.7 µM; actives 11% (n = 1,200); AID 1309; in the data active = activation above about 120%;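 note: reporter induced by TNF-alpha stimulation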
STAT1 act: counter-screen for STAT3 activators: STAT1 activation; shares compounds with STAT3 act-1; NIH 3T3 STAT1-luciferase reporter, IFN-gamma, luminescence; activation (% of control), % at 5.7 µM; actives 13% (n = 1,200); AID 1318;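 active = activation above the solvent-only control well mean plus 3 SD, set per screening run, cut at about 120% in these data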
PPC1 cytotox: PPC-1 cell cytotoxicity; cytotoxicity, % at 5 µM; shares compounds with PPC-1+TRAIL kill; actives 50% (n = 1,200); PPC-1 viability, ATPlite luminescence, overnight;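 active = reconfirmed compounds whose average cytotoxicity reaches 50% or more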
Hits are given with their value; . = inactive; / = no result given.

SMILES	PPC-1+TRAIL kill	STAT1 inh	C8 TRAIL sens	STAT3 inh-1	STAT3 act-1	STAT3 inh-2	NFkB inh STAT3ct	STAT1 inh STAT3c	PPC1 cytotox	others
Cc1ccc(-c2nnc(SCC(=O)Nc3ccccc3F)o2)cc1	75.8	.	71.8	55.7	.	.	.	.	69.5
CCOc1ccc(OCCC(=O)N(CC)CC(=O)Nc2c(F)cccc2F)cc1	/	/	.	/	/	/	/	/	/
COc1ccc(/C=N/Nc2nc3ccccc3s2)cc1O	.	.	.	60	.	.	.	.	.
COc1cc(NC(=O)c2ccccc2)ccc1NC(=O)c1cc2ccccc2o1	/	/	.	/	/	/	/	/	/
O=C(N=Nc1c(O)[nH]c2ccccc12)c1cc(NS(=O)(=O)c2cccs2)cc(NS(=O)(=O)c2cccs2)c1	.	.	.	.	.	/	/	/	/
CN(CC(=O)Nc1nc2ccccc2s1)S(=O)(=O)c1ccc(Cl)cc1	.	.	.	.	156	/	/	/	/	STAT3 act-2=.;NFkB act STAT3ct=.;STAT1 act=.
O=C(OCc1nc2ccccc2s1)C1CCN(C2=NS(=O)(=O)c3ccccc32)CC1	.	.	.	.	147	/	/	/	/	STAT3 act-2=142;NFkB act STAT3ct=121;STAT1 act=134
Cc1ccccc1OCc1nnc(SCC(=O)Nc2ccc3nc(SCC(=O)NC(C)(C)C)sc3c2)n1C	.	.	.	.	.	/	/	/	.
O=C(c1ccc(CSc2nc3ccncc3[nH]2)cc1)N1CCN(c2cccc(Cl)c2)CC1	.	.	.	.	.	/	/	/	/
CCCCn1c(/C=N/Nc2nc3ccccc3[nH]2)nc2ccccc21	.	.	.	.	.	/	/	/	/
COc1ccc(-c2nn(-c3ccccc3)cc2C(=O)N2CCN(C(=O)c3ccco3)CC2)cc1	/	/	.	/	/	/	/	/	/
CCn1c(C(=O)N2CCc3ccccc3C2)cc2oc3ccccc3c21	.	.	.	.	.	/	/	/	.
O=C1C(c2ccnc3ccccc23)=C(O)c2ccccc21	84	.	89	48	.	.	38	.	86
Cc1ccc(-c2nnn3c2nc(Cl)c2ccccc23)cc1	.	.	.	.	147	/	/	/	/	STAT3 act-2=145;NFkB act STAT3ct=.;STAT1 act=.
COc1ccc2c(c1)N(C)/C(=C/c1cccc[n+]1C)S2	/	/	.	/	/	/	/	/	/
COc1cc2oc(=O)cc(CN3CCCCCCC3)c2cc1Cl	/	/	.	/	/	/	/	/	/
Nc1nc2ccccc2n1C(=O)c1ccccc1	61.6	.	76.6	66.7	.	.	.	.	61.6
Cc1ccc2cc(C#N)c(N3CCCC3)nc2c1C	.	.	.	.	140	/	/	/	/	STAT3 act-2=137;NFkB act STAT3ct=.;STAT1 act=133
CC(C)N=C1NN=C(c2ccc(Cl)c(Cl)c2)CS1	.	.	.	.	.	/	/	/	/
Cc1ccc(-c2nc3n(n2)Cc2ccccc2-3)cc1	74.8	.	86.3	48.7	.	.	18.1	.	73.9
CCCn1c(NC(=O)C2CCN(S(=O)(=O)c3cccs3)CC2)nc2ccccc21	.	.	.	.	.	/	/	/	.
Cc1ccc(NC(=O)N2CCc3ccccc32)cc1C	55.4	.	65.7	61.9	.	.	.	.	58.6
CCOC(=O)N1CCN(S(=O)(=O)c2ccc(OCC(=O)OC)cc2)CC1	.	.	.	.	.	/	/	/	.
O=C(NS(=O)(=O)N1CCCC1)C1=C(N2CCCC2)COC1=O	/	/	.	/	/	/	/	/	/
O=S(=O)(c1cccs1)N1CCN(CC(O)COc2cc(Cl)ccc2Cl)CC1 (stereo not given)	.	.	.	53.5	.	.	15.0	17.2	/
C/C(=N\N1C(=O)c2ccccc2NC1c1ccco1)c1ccccc1O (stereo not given)	.	.	76.0	45.5	.	.	.	.	50.0
